# Experimental data as given in ChEMBL document CHEMBL1134768, “Identification of a putative binding site for [2',5'-bis-O-(tert-butyldimethylsilyl)-beta-D-ribofuranosyl]-3'-spiro-5''-(4''-amino-1'',2''-oxathiole-2'',2''-dioxide)thymine (TSAO) derivatives at the p51-p66 interface of HIV-1 reverse transcriptase” (J Med Chem, 2001).
# Legend:
# CCRF-CEM [1] = test: Inhibitory activity against HIV-2 in CEM cell culture.; assay type: functional, cell-based; details: Homo sapiens
# MT4 [2] = test: Inhibitory activity against HIV-1 in MT-4 cell culture.; assay type: functional, cell-based; details: Homo sapiens
# Summary of the method: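 MT-4 cells at about 200000-300000 cells/mL infected with HIV-1 (IIIB) and incubated with serial compound dilutions for 5 days at 37 °C. Viable cells were counted by trypan blue exclusion.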
# CCRF-CEM [3] = test: Inhibitory activity against HIV-1 in CEM cell culture.; assay type: functional, cell-based; details: Homo sapiens
# Summary of the method: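 CEM cells at about 200000-300000 cells/mL infected with HIV-1 (IIIB), then added to serial dilutions of compound. After 4 days at 37 °C, syncytium formation was scored by microscopy.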
# MT4 [4] = test: Inhibitory activity against HIV-2 in MT-4 cell culture.; assay type: functional, cell-based; details: Homo sapiens
# [5] = target: Human immunodeficiency virus type 1 reverse transcriptase (Human immunodeficiency virus 1, UniProt Q72547); test: Inhibitory activity against wild-type HIV-1 reverse transcriptase
# [6] = target: Human immunodeficiency virus type 1 reverse transcriptase (Human immunodeficiency virus 1, UniProt Q72547, R172A); test: Inhibitory activity against R172A mutant reverse transcriptase
# [7] = target: Human immunodeficiency virus type 1 reverse transcriptase (Human immunodeficiency virus 1, UniProt Q72547, E138K); test: Inhibitory activity against E138K mutant reverse transcriptase
Structure (SMILES),EC50 (CCRF-CEM [1]) [nM],EC50 (CCRF-CEM [3]) [nM],EC50 (MT4 [2]) [nM],EC50 (MT4 [4]) [nM],IC50 [5] [nM],IC50 [6] [nM],IC50 [7] [nM]
Cc1cn([C@@H]2O[C@H](CO[Si](C)(C)C(C)(C)C)C3(OS(=O)(=O)C=C3N)[C@H]2O[Si](C)(C)C(C)(C)C)c(=O)[nH]c1=O (stereo partly drawn),> 20000,–,–,> 20000,6100,627,> 848000
Cc1cn([C@@H]2O[C@H](CO[Si](C)(C)C(C)(C)C)[C@@]3(OS(=O)(=O)C=C3N)[C@H]2O[Si](C)(C)C(C)(C)C)c(=O)n(C)c1=O,> 200000,60,50,> 200000,–,–,–
CC1=CNC(=O)N([C@@H]2O[C@H](CO[Si](C)(C)C(C)(C)C)[C@@]3(OS(=O)(=O)C=C3N)[C@H]2O[Si](C)(C)C(C)(C)C)C1,> 10000,120,230,> 10000,–,–,–
Cc1cn([C@@H]2O[C@H](CO[Si](C)(C)C(C)(C)C)[C@@]3(OS(=O)(=O)C=C3N)[C@H]2O[Si](C)(C)C(C)(C)C)c(=O)n(CCCO)c1=O,> 2000,10,30,> 2000,–,–,–
CC(C)=CCOc1cc(NC(=S)c2ccoc2C)ccc1Cl [UC 781],–,–,–,–,23.8,20.8,226

# The next lines start with results.
EC50 (CCRF-CEM [1]) [nM],EC50 (CCRF-CEM [3]) [nM],Structure (SMILES),EC50 (MT4 [2]) [nM],EC50 (MT4 [4]) [nM],IC50 [5] [nM],IC50 [6] [nM],IC50 [7] [nM]
> 2000,170,Cc1cn([C@@H]2O[C@H](CO[Si](C)(C)C(C)(C)C)[C@@]3(OS(=O)(=O)C=C3N)[C@H]2O[Si](C)(C)C(C)(C)C)c(=O)[nH]c1=S,170,> 10000,–,–,–
> 2000,100,CC1=CN([C@@H]2O[C@H](CO[Si](C)(C)C(C)(C)C)[C@@]3(OS(=O)(=O)C=C3N)[C@H]2O[Si](C)(C)C(C)(C)C)C(=O)NC1,200,> 10000,–,–,–
